Converted amounts (≈) assume the structure as drawn. “And” between values parts separate entries of the source, which are not always exact repeats. Identical values can stand only once. Like-named read-outs stand apart in the source and are kept apart here.
How the values were obtained:
Mab ATCC19977 = assay: Spontaneous mutant selection; format: cell-based, Mycobacterium abscessus; conditions: solid medium containing 4× MIC
[1] = test system: Mab type strain ATCC19977; assay: microbe, parasite or virus in culture; conditions: Mycobacteroides abscessus, ATCC19977, read-out: IC50 in CAMHB
[2] = test system: 76 M. abscessus clinical isolates covering the 3 Mab subspecies; assay: microbe, parasite or virus in culture; format: cell-based, Mycobacterium abscessus; conditions: Mycobacteroides abscessus
[3] = test system: M. abscessus subsp. abscessus ATCC 19977; assay: Efficacy in the GM-CSF KO mouse model of acute Mab infection; format: in vivo, GM-CSF KO (B6.129S-Csf2tm1Mlg/J) mice; conditions: 7 daily oral doses, 25 mg/kg
[4] = test system: intracellular Mab ATCC19977 in THP-1 macrophages; format: cell-based, Mycobacterium abscessus; conditions: 48 h treatment, compared to the start of treatment
In short: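 Intracellular bactericidal assay in THP-1-derived macrophages infected with M. abscessus subsp. abscessus ATCC19977. Test compound was added 2 h after infection at 1 and 10 µM and left on for 48 h. Each condition was run in technical triplicate.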

[5] = test system: Mab ATCC19977 replicating cultures; assay: microbe, parasite or virus in culture; format: cell-based, Mycobacterium abscessus subsp. abscessus
HepG2 cells = assay: Cytotoxicity assays; format: cell-based, human; conditions: indirect measure of selectivity
[6] = test system: THP-1 derived macrophages; assay: Uptake into THP-1 macrophages; format: in vitro ADME; conditions: intracellular to extracellular concentration ratio
in vitro = conditions: human, plasma
[7] = test system: intracellular M. abscessus ATCC 19977 pTEC27 in THP-1 macrophages; assay: Growth inhibition of intracellular Mab in THP-1 derived macrophages; format: cell-based, Mycobacterium abscessus; conditions: Mycobacteroides abscessus, ATCC19977, THP-1, read-out: MacIC50
[8] = test system: Mab type strain ATCC19977
Caseum binding = format: in vitro ADME
CYP3A4 mRNA = assay: CYP3A4 induction at the mRNA level in human hepatocytes; format: in vitro ADME
[9] = test system: Mab ATCC19977 (wild type); format: cell-based, Mycobacterium abscessus subsp. abscessus; conditions: concentration that inhibits 90% growth
[10] = Pharmacokinetic studies in mice; format: in vivo, CD-1 mice
[11] = Table 2
[12] = as published previously ref 28; cited from earlier work

Compound: CO[C@H]1/C=C/O[C@@]2(C)Oc3c(C)c(O)c4c(c3C2=O)C2=NC3(CCN(CC(C)C)CC3)NC2=C(NC(=O)/C(C)=C\C=C\[C@H](C)[C@H](O)[C@@H](C)[C@@H](O)[C@@H](C)[C@H](OC(C)=O)[C@@H]1C)C4=O [RBT, Rifabutin]
- frequency of resistance (Mab ATCC19977): 2.6 × 10^−8
- IC50 [1]: 1200 nM
- MIC50 ([2]; read-out: MIC50 against clinical isolates): 4.7 µM (≈ 3.98 µg/mL)
- MIC90 ([2]; read-out: MIC90 against clinical isolates): 9.1 µM (≈ 7.71 µg/mL)
- effect on lung bacterial burden [3]: neither reduced lung burden nor prevented bacterial growth
- activity against intracellular Mab in macrophages at 1 and 10 µM [4]: did not inhibit intracellular growth of Mab
- MBC ([5]; Mycobacteroides abscessus, ATCC19977, read-out: MBC90): 3.5 µM (≈ 2.96 µg/mL)
- kill plateau at 8× MIC ([5]; replicating cultures, 3 d): approximately 2 log
- HepG2 CC50/MIC (HepG2 cells): 154
- THP-1 IC/EC [6]: 26
- fraction unbound (in vitro; fu human, human plasma): 0.036
- fraction unbound (in vitro; plasma fu (human), Table 2): 0.0384
- IC50 [7]: 700 nM
- IC50 serum shift [8]: 8.1 fold
- fraction unbound (Caseum binding): 0.0094
- CYP3A4 induction @ 1 µM (CYP3A4 mRNA; 1 µM): 33 fold and 33.4 fold
- CYP3A4 induction @ 10 µM (CYP3A4 mRNA; 10 µM): 43 fold and 42.7 fold
- WT Mab MIC [9]: 2.0 µM
- fAUC/MIC at 10 mg/kg ([10]; AUC corrected for fraction unbound): 0.2
- Bioavailability ([10]; CD-1 mice, oral): 69.2%
- half-life ([10]; female, CD-1, mouse, plasma): 4.3 h
- clearance ([10]; female, CD-1, mouse, plasma, iv, 5 mg/kg): 10.3 mL/min/kg
- Vd ([10]; female, CD-1, mouse, plasma, iv, 5 mg/kg, Vd, CD-1 mice, i.v. 5 mg/kg): 3.9 L/kg
- plasma concentrations relative to potency values ([10]; oral 25 mg/kg, CD-1 mice): did not achieve therapeutic concentrations

Compound: CO[C@H]1/C=C/O[C@@]2(C)Oc3c(C)c(O)c4c(c3C2=O)C2=NC3(CCN(CC(C)C)CC3)NC2=C(NC(=O)/C(C)=C/C=C/[C@H](C)[C@H](O)[C@@H](C)[C@@H](O)[C@@H](C)[C@H](OC(=O)Nc2c(C)nc3ccccn23)[C@@H]1C)C4=O [UMN-131]
- plasma fu (human) [11]: 6.55%
- IC50 serum shift [8]: 3.3 fold
- IC50 ([8]; read-out: IC50 in 1:1 CAMHB:hSerum, 1:1 CAMHB:human serum): 200 nM
- IC50 ([8]; read-out: IC50 in CAMHB, CAMHB devoid of plasma proteins): 60 nM

Compound: O=C1CCc2c(OC[C@]3(O)CCN(c4c(F)cc(Cl)cc4F)C[C@H]3O)ccc(F)c2N1 [OPC-167832, Quabodepistat]
- IC50 [1]: 120 nM
- fraction unbound (in vitro): 0.0122
- plasma fu [12]: ~ 1%

Source: article PMC12067261 (Proceedings of the National Academy of Sciences of the …, 2025)
